The species entered for test [1] is Rattus norvegicus. Nature of the test: Effect on [3H]sradipine binding to rat heart. Put shortly: (§1)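 Sprague Dawley rat ventricle microsomes were prepared in 50 mM Tris with PMSF (pH 7.4), with a final 100 000g spin. Membranes (0.3 mg protein/mL) were preincubated 5 min with compound (10⁻⁶–10⁻¹¹ M), then given 0.2 nM [³H]-(+)-methylisradipine with 0.5 mM CaCl₂ for 60 min at room temperature. Filter-bound label was counted. Nonspecific binding was taken from 1 μM isradipine. Experiments were repeated 2–3 times in triplicate, with LIGAND analysis.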

The nature of test [2]: Concentration displacing [3H]sradipine binding to rat heart. In outline: as §1
The nature of test [3]: Concentration displacing [3H]-sradipine binding to rat brain. The class given is tissue-based. In outline:
(§2)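 Whole Sprague Dawley rat brain was homogenized in 25 mM HEPES/NaOH with 0.32 M sucrose and 0.1 mM PMSF (pH 7.4), and pellets were collected by centrifugation. Microsomes (0.3 mg protein/mL) received compound (10⁻⁶–10⁻¹¹ M) for a 5-min preincubation. Then 0.2 nM [³H]-(+)-methylisradipine was added with 0.5 mM CaCl₂, for 60 min at room temperature, followed by filtration and scintillation counting. Nonspecific binding was defined with 1 μM isradipine. Runs were 2–3 times in triplicate, fitted with LIGAND.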

Test [4] is filed under the species Rattus norvegicus. Nature of the test: Effect on [3H]sradipine binding to rat brain. Format: tissue-based. In outline: as §2
The species named for test [5] is Cavia porcellus. Nature of the test: Effect on [3H]sradipine binding to guinea pig ileum. Put shortly: (§3)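 Guinea pig ileal longitudinal-muscle microsomes were prepared in 50 mM Tris with PMSF (pH 7.0) and spun down at 45 000g. Membranes (0.3 mg protein/mL) were preincubated 5 min with compound (10⁻⁶–10⁻¹¹ M), then incubated 60 min at room temperature with 0.2 nM [³H]-(+)-methylisradipine and 0.5 mM CaCl₂. Samples were filtered and counted. Nonspecific binding was set with 1 μM isradipine. Runs were 2–3 times in triplicate, analysed with LIGAND.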

For test [6], the species on record is Cavia porcellus. Nature of the test: Concentration displacing [3H]-sradipine binding to guinea pig ileum. Put shortly:
as §3

For test [7], the species on record is Rattus norvegicus. Nature of the test: Effect on [3H]sradipine binding to rat brain. Format: tissue-based. Put shortly: as §2
Test [8] is described as follows: Concentration displacing [3H]sradipine binding to rat brain. The class given is tissue-based. Put shortly: as §2
A short description of test [9]: Concentration inhibiting [3H]sradipine binding to rat brain. The class given is tissue-based. Put shortly:
as §2

One may read the Ki as the equilibrium dissociation constant of an inhibitor or competing ligand from its target.

In the case of `CO/C(O)=C1\C(C)=NC(C)=C(C(=O)OC[C@H]2CCCO2)[C@@H]1c1ccccc1[N+](=O)[O-]`, the Bmax in test [1] came out at 81.4 fmol/mg; in [4], 79.1 fmol/mg; in test [5], 250 fmol/mg. In addition, the Ki came to 5.95 nM in test [2], 17.7 nM in test [3] and 11.1 nM in test [6].
In the case of `CO/C(O)=C1\C(C)=NC(C)=C(C(=O)OC[C@@H]2CCCO2)[C@H]1c1ccccc1[N+](=O)[O-]`, the results for the Bmax in test [1], in [7] and in test [5] were 74.9 fmol/mg, 74.9 fmol/mg and 299 fmol/mg, respectively. The Ki came to 0.6 nM in test [2], 0.58 nM in [8] and 0.96 nM in [6].
With `COC(=O)C1=C(C)NC(C)=C(C(=O)OC[C@@H]2CCCO2)[C@@H]1c1ccccc1[N+](=O)[O-]` (stereo in doubt), the results for the Bmax in test [1], in [4] and in test [5] were 65.3 fmol/mg, 77.2 fmol/mg and 261 fmol/mg, respectively. Moreover, the inhibition constant (Ki) turned out to be 13 nM in test [2], 18.1 nM in test [9] and 24.8 nM in test [6].
Regarding `COC(=O)C1=C(C)NC(C)=C(C(=O)OC[C@H]2CCCO2)[C@H]1c1ccccc1[N+](=O)[O-]` (stereo in doubt), the Bmax came to 84.7 fM/mg in [1], 79.7 fmol/mg in test [7] and 269 fmol/mg in test [5]. For the same compound, the inhibition constant Ki in test [2] worked out at 1 nM; in test [3] it was 0.67 nM; in [6] it was 2.04 nM.

The record behind these values is ChEMBL document CHEMBL1128480 (J Med Chem, 1995).
